In ChEMBL document CHEMBL1138426, “Synthesis and DNA-binding ability of C2R-fluoro substituted DC-81 and its dimers” (Bioorg Med Chem Lett, 2007):

Legend:
[1] = system: DNA; test: Binding affinity to calf thymus DNA at 1:5 (compound:DNA) molar ratio in pH 7.0, 37 degC after 18 hrs by thermal denaturation study; assay type: nucleic-acid assay; conditions: Bos taurus
In short: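 Thermal denaturation of calf thymus DNA at pH 7.00 ± 0.01. The buffer was aqueous sodium phosphate (10 mM sodium phosphate + 1 mM EDTA). DNA was 100 μM and compound 20 μM, a 1:5 molar ratio. The mix was incubated at 37 °C for 0, 18 or 36 h before melting. ΔTm is the shift from the Tm of DNA alone (mean of 10 determinations), ±0.1–0.2 °C.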

[2] = system: DNA; test: Binding affinity to calf thymus DNA at 1:5 (compound:DNA) molar ratio in pH 7.0, 37 degC after 36 hrs by thermal denaturation study; conditions: Bos taurus

Structure (SMILES) | ΔTm [1] [°C] | ΔTm [2] [°C]
COc1cc2c(cc1OCCCCOc1cc3c(cc1OC)C(=O)N1C[C@H](F)C[C@H]1C=N3)N=C[C@@H]1C[C@@H](F)CN1C2=O | 12.4 | 14
COc1cc2c(cc1OCCCCCOc1cc3c(cc1OC)C(=O)N1C[C@H](F)C[C@H]1C=N3)N=C[C@@H]1C[C@@H](F)CN1C2=O | 16.9 | 18.8
COc1cc2c(cc1O)N=C[C@@H]1C[C@@H](F)CN1C2=O | 2.1 | 2.3
COc1cc2c(cc1OCCCOc1cc3c(cc1OC)C(=O)N1CCC[C@H]1C=N3)N=C[C@@H]1CCCN1C2=O | 15.1 | –
COc1cc2c(cc1OCCCOc1cc3c(cc1OC)C(=O)N1C[C@H](F)C[C@H]1C=N3)N=C[C@@H]1C[C@@H](F)CN1C2=O | 5.2 | 6.2
COc1cc2c(cc1O)N=C[C@@H]1CCCN1C2=O | 0.7 | 0.7
